Assay outcomes (PubChem)
Rows were chosen to be rich in hits. Some 1.4% of all compounds tested hit in one or more screens of this group.
DDE Tn6 FP inh = DD(E)-Tn6 binding inhibition, primary FP screen; inhibition, % at 8.3 µM; Fibrin DD(E) TRITC-Tn6 fluorescence polarization displacement; P02675; actives 0.21% (n = 370,000);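 active = inhibition above a per-campaign cutoff: mean of compounds within control limits plus 3 SD, cut at about 15% in these data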;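 also: 0% = median of all compound wells on the plate and 100% = blocking peptide control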
Target sequence (P02675 whole entry, looked up): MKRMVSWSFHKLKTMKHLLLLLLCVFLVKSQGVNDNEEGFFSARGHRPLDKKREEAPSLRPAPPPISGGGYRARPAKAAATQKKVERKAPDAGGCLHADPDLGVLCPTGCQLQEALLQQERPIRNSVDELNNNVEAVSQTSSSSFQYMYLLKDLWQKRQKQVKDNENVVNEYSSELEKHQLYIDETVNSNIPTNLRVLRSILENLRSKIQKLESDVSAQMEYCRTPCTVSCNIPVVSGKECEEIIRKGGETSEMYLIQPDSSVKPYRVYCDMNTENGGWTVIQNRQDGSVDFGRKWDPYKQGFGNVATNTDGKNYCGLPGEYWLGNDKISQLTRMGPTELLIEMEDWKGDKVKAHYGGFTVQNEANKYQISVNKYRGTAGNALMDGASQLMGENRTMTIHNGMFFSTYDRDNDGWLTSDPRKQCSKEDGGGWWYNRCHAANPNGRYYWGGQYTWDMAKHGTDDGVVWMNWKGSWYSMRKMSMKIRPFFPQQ
H9c2 protect = modulators protecting cardiomyocytes from myocardial damage; protection from H2O2 cell death, % at 20 µM; AID 588492; actives 0.63% (n = 360,000); H9c2 cardiomyocytes, H2O2 injury protection, ATPLite, 2 h;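 active = compounds giving at least 50% protection of heart cells from peroxide-induced death in the single-dose screen, raw or plate-pattern-corrected value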;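 also: 0% = DMSO wells with peroxide and 100% = DMSO wells without peroxide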
H9c2 TAG inh = triacylglycerol accumulation inhibition; inhibition, % at 12.5 µM; AID 651582; H9c2 cells, Nile Red lipid (TAG) fluorescence; cells loaded with 200 µM oleic acid; actives 0.66% (n = 230,000);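 active = pattern-corrected inhibition of lipid staining of at least 50% with the nuclear-stain viability signal not falling by more than 50%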;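 also: 0% = DMSO wells and 100% = triacsin C control wells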
MT1-MMP act inh = blocks activation of human MT1-MMP | actives 0.061% (n = 360,000) | GFP/RFP ratio change, % at 20 µM | AID 651647 | HT1080 RFP-PRO-GFP cells, GFP/RFP ratio fluorescence, overnight; percent of plate control window, DMSO zero;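 active = GFP/RFP ratio change of at least 30% with cell ATP level not reduced by more than half and red fluorescence within 50% of control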
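Assay system: HT1080 RFP-PRO-GFP cells | Dosing: 20 µM single dose, 1% DMSO | Incubation: Cells overnight before dosing, compound overnight, 37 °C, 5% CO2 | Evaluation: GFP/RFP fluorescence ratio | Control set: DMSO-only wells and HT1080 RFP-L50D-GFP cell wells as references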
DDE Tn7 FP inh = inhibitors of Tn7 peptide binding to human fibrin DD(E); P02675; FP displacement of FITC-Tn7 peptide from fibrin DD(E); 0% = median of compound wells per plate; inhibition, % at 8.3 µM; actives 0.13% (n = 370,000);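 active = inhibition above the mean of compounds falling within the control limits plus 3 SD of them, cut at about 14% in these data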;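 also: 0% = plate median of compound wells and 100% = 10 µM Aha-Tn7 peptide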
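System: human fibrin DD(E); quantity: Fibrin-DD(E) at 2 µM final; also added: fluorescent Tn7 probe at 0.1 µM; compound dosing: single nominal test concentration of 8.3 µM per compound; schedule: 10 min preincubation, 3 h with tracer, room temperature; detection: fluorescence polarization of the labelled Tn7 tracer; repeats: one replicate per compound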
DAGLB inh = diacylglycerol lipase beta (human) inhibition; Q8NCG7; HEK293T DAGLB membrane lysate, EnzChek fluorogenic substrate; inhibition, % at 5.17 µM; actives 0.059% (n = 340,000); AID 504411; in the data active = inhibition above about 34%;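 also: 0% = enzyme with vehicle and 100% = wells lacking enzyme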
Active calls of the source: *; nt = not tested or not shown.

SMILES	DDE Tn6 FP inh	H9c2 protect	H9c2 TAG inh	MT1-MMP act inh	DDE Tn7 FP inh	DAGLB inh
Cc1cc(C)cc(NC(=O)OC2CCC23CCCCC3)c1 (centres undefined)	2.2	nt	nt	nt	1.2	nt
CC(=O)Nc1cc(-c2cccc(C(=O)N(C)C)c2)cn2c(-c3ccc(C(C)=O)cc3)cnc12	-2.0	54.9*	5.8	1.2	-3.5	nt
Cc1ccc(NC(=O)CSc2nc(C)cc(=O)[nH]2)c(C)c1	-2.8	nt	nt	nt	-1.4	nt
CS(=O)(=O)c1ccc(C(=O)OCC(=O)NCc2cccs2)cc1[N+](=O)[O-]	-0.9	-16.2	51.5*	14.2	-5.4	-12.1
Cc1cccc(C(=O)Nc2nc3ncccn3c2-c2ccccc2)c1	-2.1	nt	nt	nt	-4.6	nt
Cc1cc(/C=N/NC(N)=S)c(O)c(/C=N/NC(N)=S)c1	4.8	20.9	-6.7	-122.3	43.2*	-16.2
CCN(CC)c1ccc2cc(C(N)=O)c(=N)oc2c1	4.6	1.9	nt	-108.3	-1.4	nt
CCOC(=O)[C@]12CCCCC/C=C\1N(CCc1ccc(Cl)cc1)C(=O)[C@H]2CC(=O)NCCCN1CCCC1=O	6.7	nt	nt	nt	9.5	nt
CC1(c2cc([N+](=O)[O-])cc([N+](=O)[O-])c2)CC(C)(C)N(C(=O)c2ccccc2)c2ccccc21 (centres undefined)	0.1	-3.8	91.4*	-10.7	2.6	-16.8
COc1cc(/C=C(/C#N)c2ccccc2)ccc1Oc1ccc([N+](=O)[O-])cn1	8.3	-6.1	-102.6	0.2	3.9	-8.1
COc1cc(CNC(=O)c2cc(-c3ccc(OC)cc3C)n[nH]2)cc(OC)c1	-3.6	5.8	-2.5	0.7	-0.8	nt
O=C(Nc1c2ccccc2nc2ccccc12)C(Cl)(Cl)Cl	nt	1.5	66.1*	2.9	nt	2.5
Cc1cc(Cl)ccc1OCCCC(=O)NNC(=O)c1ccccc1O	1.3	55.4*	14.7	-0.7	0.1	7.0
COCCN1CCCc2nc(-c3ccc(F)cc3)ccc21	7.6	nt	nt	nt	-4.3	nt
CCc1nnn2c1Cn1c3ccccc3c(=O)n1[C@@H](C(C)C)C2	-3.3	nt	nt	nt	-7.4	nt
CCC(=O)N[C@H]1C[C@@H]2O[C@@H](CO)CC[C@@H]2O[C@@H]1CCc1ccc(-c2cccc(OC)c2)cc1	3.9	nt	nt	nt	5.7	nt
COc1cc(/C=C/C(=O)O)ccc1O	-13.9	0.8	nt	2.4	2.7	-2.3
O=C(OCC#CCSc1nnc(-c2cccc3ccccc23)o1)c1cccc(F)c1	-4.0	nt	nt	nt	-3.9	nt
C/C(=N\NC(=O)c1cc(-c2cccnc2)nc2ccccc12)c1ccc(O)cc1O	-3.3	51.6*	nt	-1.1	-5.5	4.8
COc1ccc(CN(C)C(=O)[C@H]2O[C@@H](n3ccc(N)nc3=O)[C@H](O)[C@@H]2O)cc1OC	2.1	2.3	nt	3.7	3.1	nt
COC(=O)C12C=C3CC(c4ccc(OC)cc4)=C3C(=O)N1Cc1[nH]c3ccccc3c1C2 (centres undefined)	-3.2	nt	nt	nt	0.5	nt
CCOC(=O)C1CCN(C(=O)C(C)(C)NC(=O)Nc2ccc(Cl)cc2Cl)CC1	0.5	nt	nt	nt	0.0	nt
Cc1ccc2c(c1)nc1c3ccccc3nc(-c3ccccc3N)n21	4.5	58.4*	14.5	-8.7	-3.1	-9.9
COc1ccc2cc1Oc1ccc(cc1)C[C@H]1c3c(cc(OC)c4c3Oc3c(ccc5c3[C@H](C2)N(C)CC5)O4)CCN1C	nt	-20.9	108.7*	-2.6	nt	-2.4
COC(=O)c1cc(NC(=O)c2cc3ccccc3o2)cc(C(=O)OC)c1	-1.0	89.2*	nt	-1.2	4.2	0.2
CCN(CC)CCOC(=O)c1ccc(N/C=C(/C#N)c2nc(-c3ccc(OC)c(OC)c3)cs2)cc1	-6.1	17.4	61.1*	6.1	-5.2	-1.6
CC(C)=NNc1cnnc2ccc([N+](=O)[O-])cc12	nt	55.8*	nt	5.4	nt	nt
Cc1cccc(C(=O)OCC(=O)NCc2cccs2)c1	3.1	-1.0	-7.7	-4.8	1.9	-1.6
CCOC(=O)N1CCN(c2nc3ccc(C(=O)c4ccccc4)cc3n3cnnc23)CC1	3.5	10.3	25.2	-3.6	6.9	3.3
